S1P4 ag: S1P4 receptor agonists, primary screen, cell-based | activation, % at 4.98 µM | 0.35% of 220,000 active | S1P4-expressing cell line, agonist reporter assay | Sphingosine 1-phosphate receptor 4 (Homo sapiens), O95977; in the data active = activation above about 11%
Target sequence (O95977 whole entry, looked up): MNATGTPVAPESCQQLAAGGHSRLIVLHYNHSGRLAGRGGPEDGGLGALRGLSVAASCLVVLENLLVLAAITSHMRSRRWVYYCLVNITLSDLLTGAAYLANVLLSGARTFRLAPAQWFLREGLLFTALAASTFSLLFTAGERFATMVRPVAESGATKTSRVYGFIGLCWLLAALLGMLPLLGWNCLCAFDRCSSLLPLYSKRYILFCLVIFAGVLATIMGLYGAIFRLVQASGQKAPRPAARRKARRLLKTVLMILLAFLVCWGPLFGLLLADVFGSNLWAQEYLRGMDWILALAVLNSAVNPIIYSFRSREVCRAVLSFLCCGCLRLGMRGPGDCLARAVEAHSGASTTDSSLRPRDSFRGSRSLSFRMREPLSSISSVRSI
Pf gamet viab: late stage P. falciparum gametocyte viability inhibitors, primary screen, ATP luminescence, HTS; P. falciparum stage V gametocytes, 24 h; 0.065% of 150,000 active; inhibition, % at 10.9 µM;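 active = inhibition above the mean plus 3 SD of compounds within the control limits, set per campaign, cut at about 38% in these data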
S1P4 antag: S1P4 receptor antagonists, primary screen, cell-based; 0.26% of 220,000 active; inhibition, % at 4.98 µM; S1P4-expressing cells, antagonist mode, reporter read-out; AID 1510, 2009; Sphingosine 1-phosphate receptor 4 (Homo sapiens), O95977; in the data active = inhibition above about 29%
S1P3 antag: S1P3 receptor antagonists, primary screen, cell-based; 0.27% of 170,000 active; Sphingosine 1-phosphate receptor 3 (Homo sapiens), Q99500; inhibition, % at 4.98 µM; CHO S1P3 NFAT-BLA reporter, FRET fluorescence, antagonist mode;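 active = inhibition above the plate cutoff, the mean inhibition of test wells on that plate plus 3 SD, cut at about 28% in these data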;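 also: cells challenged with S1P at its EC80 of 0.8 µM; blue over green emission ratio from cleaved BLA substrate after 4 h stimulation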
Calb biofilm kill: clotrimazole potentiators killing C. albicans biofilm, primary screen, 4-compound mixtures | inhibition, % at 7.6 µM | 0.02% of 120,000 active | C. albicans biofilm persisters + clotrimazole, fluorescence viability; primary screen in compound mixtures of four per well;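 also: compounds exposed to preformed 24 h biofilms for 48 h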
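Incubation: 24 h biofilm formation, then 48 h compound exposure, 37 °C | Material: C. albicans biofilms | Buffer or medium: RPMI/MOPS medium, pH 7.0 | Measured by: 2-h Alamar Blue fluorescence, 535/590 nm excitation/emission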
A number is an active result; - = inactive; . = not tested or not shown; ! = repeats disagree. In the library only some 0.77% were active in any assay of this set; here they are far more common.

SMILES	S1P4 ag	Pf gamet viab	S1P4 antag	S1P3 antag	Calb biofilm kill
COC(=O)c1ccccc1NC(=O)CSc1nc(C)cc(C)n1	-	.	-	-	-
CC(=O)Nc1cccc(-c2nc3ccccc3c(=O)o2)c1	-	.	-	84	.
O=C(CSc1nc2[nH]ncc2c(=O)n1-c1ccccc1Br)NCc1ccco1	-	.	-	83	.
O=C(NCc1cccnc1)c1ccc(-c2ccc(Cl)cc2)o1	-	-	-	-	-
COc1cccc(OCC(=O)NNC(=O)Cc2cccs2)c1	-	-	-	-	-
COc1ccccc1C(=O)N(C)c1nnc(-c2ccccc2)s1	.	-	.	.	.
Nc1cccc2c1C(=O)N(c1ccccc1)C2=O	.	.	.	93	.
O=C(c1ccc(-c2ccccc2)cc1)N1CCN(c2nc3ccccc3o2)CC1	-	.	-	53	-
NS(=O)(=O)c1ccc(CCNc2ncnc3sccc23)cc1	-	.	-	-	.
CSS(=O)(=O)c1cccc2cccnc12	-	-	-	-	-
Cc1ccc2oc(-c3ccc(NC(=O)CC(C)C)cc3)nc2c1	-	-	-	54	.
CN1C[C@@H]2[C@@H]3C(=O)N(Cc4ccccc4)C(=O)[C@@H]3[C@](C)(C1=O)N2C(=O)c1ccc(F)cc1	.	-	.	.	.
O=C(CCC1CCCCC1)NCc1ccncc1	-	.	-	82	.
CCc1ccccc1NC(=O)N1C2CCCC1CC(NC(=O)C(C)(C)C)C2 (stereo not given)	-	.	-	63	.
CC(C)(C)S(=O)(=O)/C(C#N)=N/Nc1ccc(Cl)cc1	-	-	-	-	-
CC(C)(C)NC(=O)NC(=O)COC(=O)CNC(=O)c1cc(Cl)cc([N+](=O)[O-])c1	-	42	-	-	-
O=C1c2cccc3c([N+](=O)[O-])ccc(c23)C(=O)N1c1nccs1	-	-	98.9	.	.
CCOc1ccc(S(=O)(=O)n2cc(F)c(=O)[nH]c2=O)cc1	-	-	-	-	-
CC(C(=O)NCc1cccnc1)c1ccc([N+](=O)[O-])cc1 (stereo not given)	.	-	.	.	.
CN(C1CCS(=O)(=O)C1)S(=O)(=O)c1ccccc1 (stereo not given)	-	38.5	-	-	-
Cc1ccccc1OCc1n(CC(=O)OC2CC(C)CCC2C(C)C)c2ccccc2[n+]1C (stereo not given)	-	.	-	-	34!
COc1cc2c(cc1OC)CN(C(=S)Nc1ccc(C)cc1C)CC2	-	48	-	-	-
O=C(COC(=O)Cc1ccc(F)cc1)NCc1ccco1	-	49.2	-	-	-
CS/C(=N\S(=O)(=O)c1cccs1)Nc1ccc(F)c(Cl)c1	-	59	-	-	-
c1ccc(-c2nnc3sc(-c4ccncc4)nn23)cc1	-	52	-	-	.
SMILES	S1P4 ag	Pf gamet viab	S1P4 antag	S1P3 antag	Calb biofilm kill
N#CC(C#N)=C1C=CC=CN1/C(=C\c1ccco1)C(=O)c1ccc(-c2ccccc2)cc1	-	-	69	-	-
O=C(CCCN1C(=O)/C(=C/c2ccccc2Cl)SC1=S)NNC(=O)c1cccnc1	-	-	-	-	-
O=Cc1c(C(=O)O)n(CC(=O)O)c2ccccc12	-	-	-	-	-
Cc1ccccc1OCC(O)Cn1c(=N)n(Cc2ccccc2)c2ccccc21 (stereo not given)	-	-	-	-	30.4
CC(C)N=c1scc(-c2cccs2)n1/N=C/c1ccc(O)c(O)c1O	17	-	-	-	-
O=c1oc2c(CN3CCCCC3)c(O)ccc2cc1-c1nc2ccccc2[nH]1	.	.	.	-	.
CN1CCN(CCCNC(=O)c2ccc(/C=C3/Sc4ccccc4N(Cc4cccc(Cl)c4)C3=O)cc2)CC1	-	-	-	-	-
Cc1c(-c2ccnc3cc(C(=O)O)nn23)cnn1C	-	.	-	-	-
CCCNC(=O)c1cc2nc(-c3ccccc3)cc(C(F)(F)F)n2n1	-	.	-	.	-
O=C(CCC1CCCN(C(=O)c2ccc3cc[nH]c3c2)C1)NCc1ccc(F)c(F)c1 (stereo not given)	-	-	-	-	-
C=CCc1cccc(CNc2nc3ccccc3n2CCC)c1O	-	-	-	77	.
Cn1cc([N+](=O)[O-])c(C(=O)N(Cc2ccccc2)Cc2ccccc2)n1	-	-	-	-	-

Bioassay records deposited in PubChem BioAssay by several laboratories.
